# Screens deposited in PubChem by several laboratories.
# In the library only some 3% were active in any assay of this set; here they are far more common.
# UBC13 inh: UBC13 polyubiquitin chain formation inhibitors, primary screen, biochemical, TR-FRET, uHTS. Ubiquitin-conjugating enzyme E2 N (Homo sapiens), P61088. inhibition, % at 20 µM. 0.47% of 330,000 active. AID 485273, 2010; in the data active means inhibition above about 45%, passing the limit was not always enough
# MIN6 prolif: inducers of MIN6 beta-cell proliferation, primary screen, ATP luminescence, uHTS; MIN6 cells proliferation, ATPlite luminescence, 48 h; cells starved in 0.2% serum; 100% = growth in 10% serum; proliferation, % at 10 µM; 0.29% of 330,000 active;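 active means compounds whose signal lies at least 3.5 SD above the mean of all wells on their plate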;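 further: 0% = DMSO-treated cells in low-serum medium and 100% = 10% serum control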
# Apaf1 inhib: inhibitors of human Apaf-1 apoptosome, primary screen, biochemical, DEVD-Rh110 fluorescence, uHTS; Apoptotic protease-activating factor 1 (Homo sapiens), O14727; reconstituted apoptosome caspase-3 activity; inhibition, % at 20 µM; 0.71% of 330,000 active; active means inhibition of at least 40% at 20 µM;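 further: plate controls were DMSO wells for no effect and DEVD-CHO caspase inhibitor wells for full effect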
#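 Material: cell-free apoptosome with Apaf-1, procaspase-3 and caspase-9; Buffer or medium: Hepes pH 7.5 with detergent and BSA; Reagent: cytochrome c trigger plus (Z-DEVD)2-Rh110 caspase-3 substrate; Times: compound with Apaf-1, dATP, procaspase-3 30 min, then 50 min reaction, room temperature; Technique: Rh110 fluorescence intensity.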
# Exocytosis inh: LAMP-1 surface exposure blockers, TALL-104 cells – cell-based, flow cytometry, MLPCN library, primary screen; TALL-104 LAMP-1 surface exposure; cells stimulated with thapsigargin and PMA; inhibition, % at 10 µM; 0.66% of 360,000 active;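 active means inhibition above about 55%, limit read from the data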
# iPSC survival up: enhancers of single-cell hiPSC survival, primary screen, ATPlite luminescence. 100% = ROCK inhibitor wells, 0% = DMSO. survival enhancement, % at 20 µM. 0.044% of 360,000 active. AID 602274, 2012; in the data active means survival enhancement above about 18%;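 further: cells exposed to compounds for 16 hours before the ATP read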
# MPTP block: mitochondrial permeability transition pore inhibitors, primary screen, biochemical, isolated mouse mitochondria, absorbance; Ca2+ swelling absorbance, 30 min; inhibition, % at 10 µM; 1.4% of 360,000 active; AID 602449, 2012;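 active means inhibition of 50% or more, scaled per plate between neutral and stimulator controls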;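 further: 0% = DMSO wells given calcium and 100% = 1 mM EGTA wells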
# Active calls of the source: *; . = no result shown.
SMILES,UBC13 inh,MIN6 prolif,Apaf1 inhib,Exocytosis inh,iPSC survival up,MPTP block
CC1CC(=O)c2c(cc3c(-c4c(O)cc(O)c5c(O)c6c(cc45)OC(C)CC6=O)c(O)cc(O)c3c2O)O1 (configuration not stated),-45,-6,62*,8,-3,18
C/C(=N\OCc1nc2ccccc2c(=O)n1/N=C/c1cc(C)cc([N+](=O)[O-])c1O)c1ccccc1,-55,-5,21,-1,-1,-1
CC1=C(c2ccccc2)CCC1=O,-2,4,3,80*,5,0
CC1(Br)C(Sc2ccccc2[N+](=O)[O-])=Nc2ccccc21 (configuration not stated),.,.,.,72*,-1,4
CCOC(=O)CS(=O)(=O)c1nc(-c2ccc(F)cc2)cc(C(F)(F)F)n1,6,-4,6,96*,-7,-1
CCN(CC)CCN1C(=O)/C(=C\c2ccc(Cl)c([N+](=O)[O-])c2)SC1=Nc1ccc(OC)cc1,13,-4,33,93*,16,1
O=[N+]([O-])c1cc(-c2ncccn2)c([N+](=O)[O-])s1,-42,-6,-2,78*,-4,4
CC(=O)N(C)c1ccc(N=Cc2cc3c(cc2[N+](=O)[O-])OCO3)cc1,-18,-4,65*,6,0,4
c1ccc(-c2sc3ccccc3c2-c2ccc(OCCN3CCCC3)cc2)cc1,82*,-6,78*,-4,-3,1
CC(C)(C)CN1CCN(CCCc2ccccc2)C(CCO)C1 (configuration not stated),3,5,-5,29,-1,0
O=C(NCc1ccc(Cl)cc1)c1cc(=O)[nH]c2ccccc12,2,1,9,-1,1,0
Cc1ccc(C(CC(=O)O)NC(=O)CCNC(=O)c2ccco2)cc1 (configuration not stated),-6,1,7,7,0,0
COC(=O)CCC(=O)OC1(C)C(=O)C=C2C=C(C3CC3)N(CC(C)C)C=C2C1=O (configuration not stated),-31,-3,53*,.,.,.
OC(c1cccc(Cl)c1)c1nc(-c2ccc(Cl)cc2)cs1 (configuration not stated),.,.,.,0,1,4
COc1cc(NC(=O)CN2C(=O)NC3(CCOc4ccccc43)C2=O)cc(OC)c1 (configuration not stated),19,0,59*,2,0,0
COc1cc(CN2CCCC(C(=O)N3CCc4ccccc4C3)C2)cc(OC)c1OC (configuration not stated),4,-3,2,2,0,0
Cc1ccsc1CN(C(=O)c1ccc([N+](=O)[O-])cc1)C1CCS(=O)(=O)C1 (configuration not stated),-3,2,2,-3,0,0
Cc1ccccc1-c1nc(S(=O)(=O)c2ccc(Br)cc2)c(NCc2cccnc2)o1,14,-4,11,76*,-2,-4
C/C(CCc1ccccc1)=N\NC(=S)NCCc1ccccc1,11,-6,14,91*,0,2
COc1ccc2[nH]c3c4c(ccc3c2c1)C(=O)C=CC4=O,-67,-6,45*,-3,6,6
O=C(N/N=C\c1c(O)ccc2ccccc12)c1cncc(Br)c1,-69,-4,-5,80*,0,34
COCC(C)NC(=O)CCS(=O)(=O)c1nc(-c2ccc(OC)cc2)cc(C(F)(F)F)n1 (configuration not stated),11,-7,-2,78*,-4,3
COC(=O)C[C@@H]1CC[C@H](NS(=O)(=O)c2cccc(F)c2)[C@@H](CO)O1,.,.,.,-5,.,1
O=C(NC(Cc1ccccc1)C(=O)NCCc1ccccn1)c1ccccc1 (configuration not stated),-6,-1,7,-7,0,-1
CC(=O)O[C@@H]1[C@@H](O)[C@@H](O)[C@H](Oc2c(-c3ccc(O)cc3)oc3c(CC=C(C)C)c(O)cc(O)c3c2=O)O[C@H]1C,46*,-6,26,.,.,.
CCc1ccc(-c2cc3c(=O)n(CC(=O)NCCCN4CCN(CC)CC4)nc(C)n3n2)cc1,9,-8,17,8,-1,0
